Structures are written as SMILES. Calls of active or inactive are those of the source.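 The calls were made as follows: active = inhibition of 30% or more at any tested concentration; inactive = the rest.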

This assay has as its system M17 leucyl aminopeptidase (Plasmodium falciparum 3D7). Description: Inhibition of P. falciparum M17 aminopeptidase – biochemical, QFRET, counter-screen for PfM1AAP inhibitor project, dose response (AID 588682). The settings on record: recombinant PfM17LAP, H-Leu-NHMec fluorogenic cleavage; series mostly up to 100 µM; inhibition: at the top concentration. A digest of the protocol: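 Assay system – recombinant PfM17LAP enzyme · Amount – 5 µg/mL rPFM17LAP enzyme · Medium – Tris pH 7.5 plus 2 mM CoCl2 · Also added – NHMec-releasing fluorogenic peptide substrate at 0.1 mM · Dosing – 100–0.2 µM compound series · Incubation – 90 min, room temperature · Technique – NHMec fluorescence, excitation 370 nm, emission 460 nm · Read-out – % enzyme inhibition · Replicates – triplicate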
For orientation: The purpose of a counterscreen is to sort out artefacts and off-target activity.
As for `CC[C@H](C)[C@H](NS(=O)(=O)c1ccc(Br)s1)C(=O)O`, the inhibition (commonly the relative decrease from the control value, in per cent) is 13.1% (inactive).

On to `CC[C@H](C)[C@H](NC(=O)c1ccc([N+](=O)[O-])cc1)C(=O)NCc1ccc(F)cc1`, for which the “inhibition” value is 5.3% (inactive).

As to `O=C(NCc1ccc2c(c1)OCO2)C1CCN(S(=O)(=O)c2ccc(-c3ccc(F)cc3)s2)CC1`, the “inhibition” value is 5.56% (inactive).

Regarding `CC(=O)Nc1cccc(-c2ccc(S(=O)(=O)N3CCC(C(=O)NCc4ccc5c(c4)OCO5)CC3)s2)c1`, the “inhibition” value is -15.5% (inactive).

For `CC[C@H](C)[C@H](NC(=O)c1ccc([N+](=O)[O-])cc1)C(=O)NCc1ccc(C(F)(F)F)cc1`, the “inhibition” value is 1.14% (inactive).

For the compound `COc1ccc(-c2ccc(S(=O)(=O)N3CCC(C(=O)NCc4ccc5c(c4)OCO5)CC3)s2)cc1`, the “inhibition” value was -148% (inactive).

For the compound `CC[C@H](C)[C@H](NC(=O)c1ccc([N+](=O)[O-])cc1)C(=O)NCc1ccccc1`, the “inhibition” value was 0.01% (inactive).

For `CC[C@H](C)[C@H](NS(=O)(=O)c1cccs1)C(=O)NCc1ccc(F)cc1`, the “inhibition” value was 16% (inactive).

Regarding `O=C(NCc1ccc2c(c1)OCO2)C1CCN(S(=O)(=O)c2ccc(-c3cccc(F)c3)s2)CC1`, the “inhibition” value was -2.68% (inactive).

Take `CC(C)(C)c1ccc(-c2ccc(S(=O)(=O)N3CCC(C(=O)NCc4ccc5c(c4)OCO5)CC3)s2)cc1`: the “inhibition” value was 3.33% (inactive).

In the case of `CC[C@H](C)[C@H](NS(=O)(=O)c1ccc(Br)s1)C(=O)NCc1ccc(C(F)(F)F)cc1`, the “inhibition” value is 12.8% (inactive).

Regarding `COc1cccc(-c2ccc(S(=O)(=O)N3CCC(C(=O)NCc4ccc5c(c4)OCO5)CC3)s2)c1`, the “inhibition” value was 9.87% (inactive).

With `CC[C@H](C)[C@H](NS(=O)(=O)c1ccc(Br)s1)C(=O)NCc1ccc(F)cc1`, the “inhibition” value was 28.7% (inactive).

Consider `CN(C)c1ccc(CNC(=O)C2CCN(S(=O)(=O)c3ccc(Br)s3)CC2)cc1`, for which the “inhibition” value was -16.8% (inactive).

`CC[C@H](C)[C@H](NC(=O)c1ccc(C(C)(C)C)cc1)C(=O)NCc1ccc(C(F)(F)F)cc1`: the “inhibition” value is 2.66% (inactive).

With `O=C(NCc1ccc2c(c1)OCO2)C1CCN(S(=O)(=O)c2ccc(-c3cncc4ccccc34)s2)CC1`, the “inhibition” value was 10.1% (inactive).

As to `O=C(NCc1ccc2c(c1)OCO2)C1CCN(S(=O)(=O)c2ccc(-c3ccccc3)s2)CC1`, the “inhibition” value is -13.1% (inactive).

Values taken from PubChem BioAssay AID588682 (Southern Research Specialized Biocontainment Screening …, 2011).
